Experimental data gathered from unrelated publications.
Lines come from different studies, so protocols differ.
Target: High affinity nerve growth factor receptor (NTRK1, Homo sapiens, UniProt P04629)

Cc1cnc(Nc2ccc(C(=O)N3CCC(N4CCCC4)CC3)cc2)nc1-c1cc2ccccc2s1  remaining binding (binding; competition with immobilised ligand; 1 µM): 0.3%
F[C@@H]1CCN(c2nccc(-c3cnn4ncccc34)n2)C1  remaining binding (binding; 1 µM): 86%
Cc1cc(Nc2nccc(C)n2)cc(-c2cnc([C@@]3(O)CC[C@H](C(=O)O)C(C)(C)C3)s2)c1  remaining binding (binding; competition with immobilised ligand; 1 µM): 30.2%
C=CC(=O)N1CCC(C(=O)NCC(=O)N2CCN(c3nc(-c4cnc(N)nc4C(F)F)nc(N4CCOCC4)n3)CC2)CC1  remaining binding (binding; competition with immobilised ligand; 1 µM): 81%
N[C@H]1CCN(c2nccc(-c3cnn4ncccc34)n2)C1  remaining binding (binding; 1 µM): 85%
Nc1ncc2c(n1)-c1c([nH]c3ccc(C#CC4CC4)cc13)CCCC2  remaining binding (binding; competition with immobilised ligand; 1 µM): 69%
CCN1CCN(Cc2ccc(C(=O)Nc3ccc(C)c(Oc4ccc5c(c4)CC(=O)N5)c3)cc2C(F)(F)F)CC1  remaining binding (binding; competition with immobilised ligand; 1 µM): 100%
COc1ccnn2ncc(-c3ccnc(N(C)C)n3)c12  remaining binding (binding; 1 µM): 79%
CC(C)(O)c1cncc(-c2nc3ccc(F)cc3n2C2CC2)c1  remaining binding (cell-free assay; competition with immobilised ligand; 1 µM): 100%
Cc1cnn2ncc(-c3ccnc(N(C)C)n3)c2c1  remaining binding (binding; 1 µM): 80%
N#CC1(c2ccccn2)CCN(Cc2cc(C(=O)N3CCCC3)c(=O)n3ccccc23)CC1  remaining binding (cell-free assay; competition with immobilised ligand; 1 µM): 100%
O=C(c1ccc(Nc2nccc(-c3cc4ccccc4s3)n2)cc1)N1CCC(N2CCCC2)CC1  remaining binding (binding; competition with immobilised ligand; 1 µM): 25%
C[C@@H]1CCN(c2nccc(-c3cnn4ncccc34)n2)C1  remaining binding (binding; 1 µM): 61%
CCS(=O)(=O)c1cc2cc(C[C@@](O)(CC(C)(C)c3ccc(F)cc3C(N)=O)C(F)(F)F)[nH]c2cn1  remaining binding (cell-free assay; competition with immobilised ligand; 1 µM): 74%
CNC(=O)[C@@H]1CC[C@@H](n2c(-c3ccc4cnccc4c3)nc3ccc(C(=O)NCc4cccc(C(N)=O)c4)cc32)C1  remaining binding (binding; competition with immobilised ligand; 1 µM): 92%
CN1CCN(c2ccc(Nc3nccc(-c4cccc([N+](=O)[O-])c4)n3)cc2C(F)(F)F)CC1  remaining binding (binding; 10 µM): 13%
FC(F)(F)Oc1cccc(-c2cnc3ccc(-c4ccncc4)nn23)c1  remaining binding (cell-free assay; competition with immobilised ligand; 5 µM): 1.9%
Cc1nc(N2CC[C@@H](O)C2)ncc1-c1cc(C(F)(F)F)cc2[nH]ncc12  remaining binding (cell-free assay; competition with immobilised ligand; 1 µM): 56%
O=C(c1ccc(Nc2ncc(Cl)c(-c3ccc(Cl)s3)n2)cc1)N1CCC(N2CCCC2)CC1  remaining binding (binding; competition with immobilised ligand; 1 µM): 1.3%
CN(C)c1ncc(F)c(-c2cnn3ncccc23)n1  remaining binding (binding; 1 µM): 97%
Cc1nccc(COC(=O)N2C[C@@H]3[C@@H](CNC(=O)c4ccc5[nH]nnc5c4)[C@@H]3C2)n1  remaining binding (cell-free assay; competition with immobilised ligand; 1 µM): 94%
O=C(Nc1c[nH]nc1C(=O)NC1CCNCC1)c1cc(F)cc(F)c1  remaining binding (binding; competition with immobilised ligand; 1 µM): 100%
CN(C(=O)c1ccccc1)c1cc(N(C)c2ccc3c(c2)CCc2ccc(C(=O)NCCN4CCOCC4)cc2C3=O)ccc1F  remaining binding (cell-free assay; competition with immobilised ligand; 1 µM): 79%
CN(C)c1nccc(-c2cnn3ncccc23)n1  remaining binding (binding; 1 µM): 68%
